Laboratory results as given in paper PMC6911266 (Nature, 2019).
Residue numbers refer to the chain shown, from its start. Several values for one entry are separate records, joined by “and”; a condition that tells them apart may be missing. Equal entries are not always repeated.

Legend:
[1] = test system: P. falciparum 7G8^7G8+F145I parasite line; test: Parasite drug susceptibility assay; assay type: cell-based, Plasmodium falciparum; conditions: for IC50: Plasmodium falciparum, 7G8, 72 h
Summary of the method: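 Asynchronous asexual blood-stage parasites were seeded at 0.3% parasitemia and 1% hematocrit into 2-fold, 10-point test compound dilutions. Incubation was 72 h at 37°C under 5% O2/5% CO2/90% N2. Final parasitemia was read by flow cytometry. IC50 came from nonlinear regression, 4 independent assays in duplicate, with two-tailed Mann-Whitney U tests.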

PfCRT 7G8+C350R = molecular target: T1, PfCRT 7G8+C350R (Plasmodium falciparum, UniProt W7FI62, C350R); test: Transport; assay type: biochemical; conditions: for 1-min uptake, transport in proteoliposomes: 100 nM [3H]-drug, inwardly-directed pH gradient; for Vmax, transport in proteoliposomes: initial rates over 3 s, Michaelis-Menten fit; for transport activity (in words): proteoliposomes
T1 sequence (W7FI62 1-424 C350R): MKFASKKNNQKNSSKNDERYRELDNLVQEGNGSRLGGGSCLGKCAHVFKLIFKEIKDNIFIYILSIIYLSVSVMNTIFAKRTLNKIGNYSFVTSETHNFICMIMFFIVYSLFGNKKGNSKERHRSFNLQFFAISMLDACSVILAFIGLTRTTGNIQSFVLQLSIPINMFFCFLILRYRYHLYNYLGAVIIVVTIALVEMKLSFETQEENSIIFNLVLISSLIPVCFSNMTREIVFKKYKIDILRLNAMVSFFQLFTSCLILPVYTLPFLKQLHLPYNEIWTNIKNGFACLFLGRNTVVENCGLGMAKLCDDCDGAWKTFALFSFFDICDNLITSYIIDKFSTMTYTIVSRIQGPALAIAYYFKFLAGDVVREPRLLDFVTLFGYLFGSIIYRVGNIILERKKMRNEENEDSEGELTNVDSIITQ

[2] = test system: P. falciparum 7G8^7G8+F145I parasite line; test: [3H]-drug accumulation assay in cultured parasites; assay type: cell-based, Plasmodium falciparum; conditions: 60 min, trophozoites
Summary of the method: (§1)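 Sorbitol-synchronized early trophozoites (24–26 h) were magnet-purified and resuspended in bicarbonate-free RPMI 1640 (25 mM HEPES, 10 mM glucose, 0.2 mM hypoxanthine, pH 7.4), counted by hemocytometer. They were mixed with an equal volume of radiolabelled drug (10 nM [3H]-CQ before mixing) for 1 h at 37°C, spun through dibutyl phthalate, then scintillation counted. CAR was internal/external drug, corrected for uninfected erythrocytes, per 10^6 cells at 75 fl; 4–6 assays in duplicate.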

PfCRT 7G8 = molecular target: T2, PfCRT 7G8 (Plasmodium falciparum, UniProt W7FI62); test: Scintillation proximity assay; assay type: binding; conditions: for competition of [3H]-Arg binding (in words): 125 nM [3H]-Arg, 1 μM CQ or PPQ, 0.1 μM amodiaquine, 1 mM Arg, Lys or Leu; for EC50: half-maximal binding constant (EC50), isotopic dilution, SPA, nanodiscs, pH 7.5, isotopic dilution of [3H]-CQ or [3H]-PPQ
T2 sequence (W7FI62 1-424): T1 sequence (W7FI62 1-424 C350R) with R350C

[3] = test system: P. falciparum 7G8^7G8+C350R parasite line; test: [3H]-drug accumulation assay in cultured parasites; assay type: cell-based, Plasmodium falciparum; conditions: 60 min, trophozoites
Summary of the method: as §1

[4] = test system: P. falciparum Dd2^Dd2 parasite line; test: [3H]-drug accumulation assay in cultured parasites; assay type: cell-based, Plasmodium falciparum; conditions: 60 min, trophozoites
Summary of the method: as §1

PfCRT WT (3D7) = molecular target: T3, PfCRT WT (3D7) (Plasmodium falciparum, UniProt Q9N623); test: Transport; assay type: biochemical; conditions: for 1-min uptake, transport in proteoliposomes: 100 nM [3H]-drug, inwardly-directed pH gradient; for transport activity (in words): proteoliposomes
T3 sequence (Q9N623 1-424): T1 sequence (W7FI62 1-424 C350R) with S72C, T76K, S220A, D326N, R350C, L356I
Summary of the method: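 PfCRT proteoliposomes (40 ng protein per assay) are loaded with 100 mM KPi, pH 7.5, and 2 mM β-mercaptoethanol. They are diluted into 100 mM Tris/Mes, pH 5.5, giving an inward pH gradient, with 100 nM [3H]-CQ (5.45 Ci/mmol) or [3H]-PPQ (15 Ci/mmol) for 1 min. Filter mock uptake without liposomes and control-liposome uptake are subtracted. Data come from 2 independent experiments, each with 4 technical replicates.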

[5] = test system: P. falciparum WT (3D7) parasite line; test: [3H]-drug accumulation assay in cultured parasites; assay type: cell-based, Plasmodium falciparum; conditions: 60 min, trophozoites
Summary of the method: as §1

[6] = test system: P. falciparum 7G8^7G8 parasite line; test: [3H]-drug accumulation assay in cultured parasites; assay type: cell-based, Plasmodium falciparum; conditions: 60 min, trophozoites
Summary of the method: as §1

Row | SMILES | fold increase in IC90 compared to the isogenic 7G8 control line ([1]; 72 h growth inhibition) [fold] | IC50 [1] [nM] | 1-min uptake, transport in proteoliposomes (PfCRT 7G8+C350R) [nmol/mg] | Vmax, transport in proteoliposomes (PfCRT 7G8+C350R) [nmol/mg/min] | transport activity (in words) (PfCRT 7G8+C350R) | [3H]-PPQ CAR (cellular accumulation ratio) ([2]; 20 nM [3H]-PPQ) | competition of [3H]-Arg binding (in words) (PfCRT 7G8) | EC50 (PfCRT 7G8) | [3H]-PPQ CAR (cellular accumulation ratio) ([3]; 20 nM [3H]-PPQ) | [3H]-PPQ CAR (cellular accumulation ratio) ([4]; 20 nM [3H]-PPQ) | 1-min uptake, transport in proteoliposomes (PfCRT WT (3D7)) [nmol/mg] | transport activity (in words) (PfCRT WT (3D7)) | [3H]-PPQ CAR (cellular accumulation ratio) ([5]; 20 nM [3H]-PPQ) | [3H]-PPQ CAR (cellular accumulation ratio) ([6]; 20 nM [3H]-PPQ) | [3H]-CQ CAR (cellular accumulation ratio) ([2]; 5 nM [3H]-CQ) | [3H]-CQ CAR (cellular accumulation ratio) ([3]; 5 nM [3H]-CQ) | [3H]-CQ CAR (cellular accumulation ratio) ([4]; 5 nM [3H]-CQ) | [3H]-CQ CAR (cellular accumulation ratio) ([5]; 5 nM [3H]-CQ) | [3H]-CQ CAR (cellular accumulation ratio) ([6]; 5 nM [3H]-CQ)
1 | Clc1ccc2c(N3CCN(CCCN4CCN(c5ccnc6cc(Cl)ccc56)CC4)CC3)ccnc2c1 [PPQ, piperaquine] | 188 | 28.7 ± 1 | 0.82 ± 0.07 | 153.00 ± 3.10 | substantially increased | 1125.6 ± 59.6 | effectively competed | ~190 nM and 190 nM | 1207.4 ± 119.8 | 1861.3 ± 91.8 | 0.51 ± 0.04 | Minimal | 2123.8 ± 72.2 | 1943.9 ± 82.2 |  |  |  |  | 
2 | CCN(CC)CCCC(C)Nc1ccnc2cc(Cl)ccc12 (stereo not drawn) [CQ, chloroquine] |  | 7.3 ± 0.4 | 0.80 ± 0.21 | 17.97 ± 0.87 | reduced uptake |  | effectively competed | ~300 nM and 297 nM |  |  | 0.58 ± 0.08 | minimal uptake |  |  | 388.4 ± 38.9 | 406.4 ± 22.4 | 26.3 ± 2.9 | 876.7 ± 38.7 | 14.5 ± 3.7
